From ChEMBL document CHEMBL4118253, “Expedient synthesis and biological evaluation of alkenyl acyclic nucleoside phosphonate prodrugs” (Bioorg Med Chem, 2018)

Key:
[1] = test system: Human alphaherpesvirus 1; assay: Antiviral activity against Herpes simplex virus 1 KOS infected in HEL cells assessed as inhibition of virus-induced cytopathicity; assay type: functional, organism-based; settings: Human alphaherpesvirus 1, KOS
[2] = test system: Human alphaherpesvirus 2; assay: Antiviral activity against Herpes simplex virus 2 G infected in HEL cells assessed as inhibition of virus-induced cytopathicity; assay type: functional, organism-based; settings: Human alphaherpesvirus 2, strain G
[3] = test system: Human alphaherpesvirus 1; assay: Antiviral activity against acyclovir-resistant thymidine kinase deficient Herpes simplex virus 1 KOS infected in HEL cells assessed as inhibition of virus-induced cytopathicity; assay type: functional, organism-based; settings: Human alphaherpesvirus 1, KOS
[4] = test system: Vaccinia virus; assay: Antiviral activity against Vaccinia virus infected in HEL cells assessed as inhibition of virus-induced cytopathicity; assay type: functional, organism-based; settings: Orthopoxvirus vaccinia
[5] = test system: Human adenovirus 2; assay: Antiviral activity against Adenovirus 2 infected in HEL cells assessed as inhibition of virus-induced cytopathicity; assay type: functional, organism-based; settings: Human mastadenovirus C
[6] = test system: Human coronavirus 229E; assay: Antiviral activity against Human coronavirus 229E infected in HEL cells assessed as inhibition of virus-induced cytopathicity; assay type: functional, organism-based
[7] = test system: Human respirovirus 3; assay: Antiviral activity against Parainfluenza virus 3 infected in human HeLa cells assessed as inhibition of virus-induced cytopathicity; assay type: functional, organism-based; settings: Human respirovirus 3, HeLa
[8] = test system: Mammalian orthoreovirus 1; assay: Antiviral activity against Reovirus-1 infected in human HeLa cells assessed as inhibition of virus-induced cytopathicity; assay type: functional, organism-based; settings: Mammalian orthoreovirus 1, HeLa
[9] = test system: Vesicular stomatitis virus; assay: Antiviral activity against Vesicular stomatitis virus infected in human HeLa cells assessed as inhibition of virus-induced cytopathicity; assay type: functional, organism-based
[10] = test system: Respiratory syncytial virus; assay: Antiviral activity against Respiratory syncytial virus infected in human HeLa cells assessed as inhibition of virus-induced cytopathicity; assay type: functional, organism-based
[11] = test system: Influenza A virus; assay: Antiviral activity against Influenza A virus H1N1 infected in MDCK cells assessed as inhibition of virus-induced cytopathicity by MTS assay; assay type: functional, organism-based
[12] = test system: Influenza A virus H3N2; assay: Antiviral activity against Influenza A virus H3N2 infected in MDCK cells assessed as inhibition of virus-induced cytopathicity by MTS assay; assay type: functional, organism-based
[13] = test system: Influenza B virus; assay: Antiviral activity against Influenza B virus infected in MDCK cells assessed as inhibition of virus-induced cytopathicity by MTS assay; assay type: functional, organism-based
[14] = test system: Human alphaherpesvirus 3; assay: Antiviral activity against thymidine kinase expressing Varicella-Zoster virus infected in HEL cells assessed as reduction in virus plaque formation; assay type: functional, organism-based; settings: Human alphaherpesvirus 3, HEL
[15] = test system: Human alphaherpesvirus 3; assay: Antiviral activity against thymidine kinase deficient Varicella-Zoster virus infected in HEL cells assessed as reduction in virus plaque formation; assay type: functional, organism-based; settings: Human alphaherpesvirus 3, HEL
[16] = test system: Human betaherpesvirus 5; assay: Antiviral activity against Human cytomegalovirus AD169 infected in HEL cells assessed as inhibition of virus-induced cytopathicity; assay type: functional, organism-based; settings: Human betaherpesvirus 5, AD169, HEL
[17] = test system: Human betaherpesvirus 5; assay: Antiviral activity against Human cytomegalovirus Davis infected in HEL cells assessed as inhibition of virus-induced cytopathicity; assay type: functional, organism-based; settings: Human betaherpesvirus 5, Davis
[18] = Cytotoxicity against HEL cells assessed as alteration of cell morphology by microscopic analysis; assay type: cell-based; settings: human
How it was run: (§1)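 The value is the minimal cytotoxic concentration (MCC), the lowest concentration that causes a microscopically visible change in cell morphology. It was read in the same HEL or Vero cell cultures used for the antiviral tests.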

[19] = test system: Sindbis virus; assay: Antiviral activity against Sindbis Virus infected in African green monkey Vero cells assessed as inhibition of virus-induced cytopathicity; assay type: functional, organism-based
[20] = test system: Coxsackievirus B4; assay: Antiviral activity against Coxsackie virus B4 infected in African green monkey Vero cells assessed as inhibition of virus-induced cytopathicity; assay type: functional, organism-based; settings: Enterovirus B
[21] = test system: Punta Toro virus; assay: Antiviral activity against Punta Toro virus infected in African green monkey Vero cells assessed as inhibition of virus-induced cytopathicity; assay type: functional, organism-based
[22] = test system: Yellow fever virus; assay: Antiviral activity against Yellow fever virus infected in African green monkey Vero cells assessed as inhibition of virus-induced cytopathicity; assay type: functional, organism-based
[23] = Cytotoxicity against African green monkey Vero cells assessed as alteration of cell morphology by microscopic analysis; assay type: cell-based; settings: chlorocebus sabaeus; how it was run: as §1
[24] = Cytotoxicity against human HeLa cells assessed as alteration of cell morphology by microscopic analysis; assay type: cell-based
[25] = Cytotoxicity against MDCK cells assessed as alteration of cell morphology by microscopic analysis; assay type: cell-based, Canis lupus familiaris; settings: dog
[26] = test system: Influenza A virus; assay: Antiviral activity against Influenza A virus H1N1 infected in MDCK cells assessed as inhibition of virus-induced visual cytopathicity; assay type: functional, organism-based
[27] = test system: Influenza A virus H3N2; assay: Antiviral activity against Influenza A virus H3N2 infected in MDCK cells assessed as inhibition of virus-induced visual cytopathicity; assay type: functional, organism-based
[28] = test system: Influenza B virus; assay: Antiviral activity against Influenza B virus infected in MDCK cells assessed as inhibition of virus-induced visual cytopathicity; assay type: functional, organism-based

Compound | EC50 [1] | EC50 [2] | EC50 [3] | EC50 [4] | EC50 [5] | EC50 [6] | EC50 [7] | EC50 [8] | EC50 [9] | EC50 [10] | EC50 [11] | EC50 [12] | EC50 [13] | EC50 [15] | EC50 [17] | MCC [18] | EC50 [19] | EC50 [20] | EC50 [21] | EC50 [22] | further results
C/C(=C\CP(=O)(N[C@@H](C)C(=O)OCc1ccccc1)Oc1cccc2ccccc12)Cn1cc(C)c(=O)[nH]c1=O (stereo partly drawn) | > 100 µM | > 100 µM | > 100 µM | > 100 µM | > 100 µM | > 100 µM | > 100 µM | > 100 µM | > 100 µM | > 100 µM | > 100 µM | > 100 µM | > 100 µM | 55.3 µM | > 100 µM | > 100 µM | > 100 µM | > 100 µM | > 100 µM | > 100 µM | EC50 [14]: 34.2 µM; EC50 [16]: > 100 µM; MCC [23]: > 100 µM; MCC [24]: > 100 µM; MCC [25]: > 100 µM; EC50 [26]: > 100 µM; EC50 [27]: > 100 µM; EC50 [28]: > 100 µM
C/C(=C\CP(=O)(N[C@@H](C)C(=O)OCc1ccccc1)Oc1ccccc1)Cn1cc(C)c(=O)[nH]c1=O (stereo partly drawn) | > 100 µM | > 100 µM | > 100 µM | > 100 µM | > 100 µM | > 100 µM | > 100 µM | > 100 µM | > 100 µM | > 100 µM | > 100 µM | > 100 µM | > 100 µM | 46.7 µM | > 100 µM | > 100 µM | > 100 µM | > 100 µM | > 100 µM | > 100 µM | EC50 [14]: 55.7 µM; EC50 [16]: > 100 µM; MCC [23]: > 100 µM; MCC [24]: > 100 µM; MCC [25]: > 100 µM; EC50 [26]: > 100 µM; EC50 [27]: > 100 µM; EC50 [28]: > 100 µM
C/C(=C\CP(=O)(N[C@@H](C)C(=O)OC(C)C)Oc1cccc2ccccc12)Cn1cc(C)c(=O)[nH]c1=O (stereo partly drawn) | > 100 µM | > 100 µM | > 100 µM | > 100 µM | > 100 µM | > 100 µM | > 100 µM | > 100 µM | > 100 µM | > 100 µM | > 100 µM | > 100 µM | > 100 µM | > 100 µM | > 100 µM | > 100 µM | > 100 µM | > 100 µM | > 100 µM | > 100 µM | EC50 [16]: > 100 µM; MCC [23]: ≥ 20 µM; MCC [24]: ≥ 20 µM; MCC [25]: > 100 µM; EC50 [26]: > 100 µM; EC50 [27]: > 100 µM; EC50 [28]: > 100 µM
C/C(=C/CP(=O)(N[C@@H](C)C(=O)OC(C)C)Oc1cccc2c1CCCC2)Cn1cc(C)c(=O)[nH]c1=O (stereo partly drawn) | > 100 µM | > 100 µM | > 100 µM | > 100 µM | > 100 µM | > 100 µM | > 100 µM | > 100 µM | > 100 µM | > 100 µM | > 100 µM | > 100 µM | > 100 µM | > 20 µM | > 20 µM | 100 µM | 45 µM | 58 µM | 45 µM | 58 µM | EC50 [14]: > 20 µM; MCC [23]: > 100 µM; MCC [24]: > 100 µM; MCC [25]: 100 µM; EC50 [26]: > 100 µM; EC50 [27]: > 100 µM; EC50 [28]: > 100 µM
C/C(=C\CP(=O)(N[C@@H](C)C(=O)OCc1ccccc1)Oc1cccc2c1CCCC2)Cn1cc(C)c(=O)[nH]c1=O (stereo partly drawn) | > 100 µM | > 100 µM | > 100 µM | > 100 µM | > 100 µM | > 100 µM | > 100 µM | > 100 µM | > 100 µM | > 100 µM | > 100 µM | > 100 µM | > 100 µM | 47.2 µM | > 100 µM | > 100 µM | > 100 µM | > 100 µM | > 100 µM | > 100 µM | EC50 [14]: 50.2 µM; EC50 [16]: > 100 µM; MCC [23]: ≥ 100 µM; MCC [24]: ≥ 100 µM; MCC [25]: > 100 µM; EC50 [26]: > 100 µM; EC50 [27]: > 100 µM; EC50 [28]: > 100 µM
C/C(=C\CP(=O)(N[C@@H](C)C(=O)OC(C)C)Oc1ccccc1)Cn1cc(C)c(=O)[nH]c1=O (stereo partly drawn) | > 100 µM | > 100 µM | > 100 µM | > 100 µM | > 100 µM | > 100 µM | > 100 µM | > 100 µM | > 100 µM | > 100 µM | > 100 µM | > 100 µM | > 100 µM | > 100 µM | > 100 µM | > 100 µM | > 100 µM | > 100 µM | > 100 µM | > 100 µM | EC50 [14]: 76.5 µM; EC50 [16]: > 100 µM; MCC [23]: ≥ 20 µM; MCC [24]: ≥ 20 µM; MCC [25]: > 100 µM; EC50 [26]: > 100 µM; EC50 [27]: > 100 µM; EC50 [28]: > 100 µM
C/C(=C/CP(=O)(N[C@@H](C)C(=O)OCc1ccccc1)Oc1cccc2c1CCCC2)Cn1cc(C)c(=O)[nH]c1=O (stereo partly drawn) | > 100 µM | > 100 µM | > 100 µM | > 100 µM | > 100 µM | > 100 µM | > 100 µM | > 100 µM | > 100 µM | > 100 µM | > 100 µM | > 100 µM | > 100 µM | 65.1 µM | 76.5 µM | > 100 µM | > 100 µM | > 100 µM | > 100 µM | > 100 µM | EC50 [14]: 17 µM; MCC [23]: ≥ 20 µM; MCC [24]: ≥ 20 µM; MCC [25]: > 100 µM; EC50 [26]: > 100 µM; EC50 [27]: > 100 µM; EC50 [28]: > 100 µM
Nc1nc2c(ncn2COCCO)c(=O)[nH]1 [ACYCLOVIR] | – | – | 126 µM | > 250 µM | – | – | – | – | – | – | – | – | – | – | – | 250 to 440 µM | – | – | – | – | –
Cc1cn([C@H]2C[C@H](F)[C@@H](CO)O2)c(=O)[nH]c1=O [ALOVUDINE] | – | – | – | – | 1.2 µM | – | – | – | – | – | – | – | – | – | – | > 250 µM | – | – | – | – | –
